Test [1] concerns the target T1, Dihydroorotate dehydrogenase (quinone), mitochondrial (Homo sapiens, UniProt Q02127). Description: Inhibition of DHODH in human HEK-293 cells transfected with ISRE-luciferase reporter gene assessed as increase in IFN-alpha mediated cellular response at 6 to 178 uM after 24 hrs by luciferase reporter gene assay. As to conditions: HEK293, dose 6-178 µM. The format is cell-based. A general note: Reporter assays use an easily measured gene product as a stand-in for the process of interest.

In test [2] the target is T1, Dihydroorotate dehydrogenase (quinone), mitochondrial. Description: Inhibition of DHODH in human HEK293 cells transfected with ISRE-luciferase reporter gene assessed as increase in 60 IU/ml IFN-alpha stimulated IFIT3 mRNA expression at 80 uM measured after 16 hrs by RT-qPCR analysis relative to control. Type of test: cell-based. In outline:
(§1)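 ISRE-Luc HEK cells co-treated with increasing IFN-α concentrations and DMSO or compound (80 µM) for 16 h. Total RNA extracted from 2×10^5 cells with DNase step; qPCR 35 cycles. CT values normalized to RPL13A and unstimulated controls (2^-ΔΔCT), expressed as fold change versus DMSO alone. Three independent experiments; two-way ANOVA with Bonferroni.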

Test [3] has the same target. The test is described as follows: Inhibition of DHODH in human HEK293 cells transfected with ISRE-luciferase reporter gene assessed as increase in 30 IU/ml IFN-alpha stimulated ISG15 mRNA expression at 80 uM measured after 16 hrs by RT-qPCR analysis relative to control. The format is cell-based. An outline of the steps: as §1
For test [4] the target is unchanged. The test is described as follows: Inhibition of DHODH in human HEK293 cells transfected with ISRE-luciferase reporter gene assessed as increase in 125 IU/ml IFN-alpha stimulated IFIT1 mRNA expression at 80 uM measured after 16 hrs by RT-qPCR analysis relative to control. The format is cell-based. An outline of the steps:
as §1

Test [5] shares this target. The test is described as follows: Inhibition of DHODH in human HEK293 cells transfected with ISRE-luciferase reporter gene assessed as increase in 250 IU/ml IFN-alpha stimulated IFIT2 mRNA expression at 80 uM measured after 16 hrs by RT-qPCR analysis relative to control. The format is cell-based. An outline of the steps:
as §1

For test [6] the target is unchanged. The test is described as follows: Inhibition of DHODH in human HEK293 cells transfected with ISRE-luciferase reporter gene assessed as increase in 30 IU/ml IFN-alpha stimulated […] mRNA expression at 80 uM measured after 16 hrs by RT-qPCR analysis relative to control. Type of test: cell-based. In outline:
as §1

The target is the same in test [7]. The test is described as follows: Inhibition of DHODH in human HEK293 cells transfected with ISRE-luciferase reporter gene assessed as increase in 60 IU/ml IFN-alpha stimulated […] mRNA expression at 80 uM measured after 16 hrs by RT-qPCR analysis relative to control. Type of test: cell-based. In outline:
as §1

Test [8] shares this target. Description: Inhibition of DHODH in human HEK293 cells transfected with ISRE-luciferase reporter gene assessed as increase in 125 IU/ml IFN-alpha stimulated […] mRNA expression at 80 uM measured after 16 hrs by RT-qPCR analysis relative to control. Type of test: cell-based. In outline: as §1
The target is the same in test [9]. The test is described as follows: Inhibition of DHODH in human HEK293 cells transfected with ISRE-luciferase reporter gene assessed as increase in 125 IU/ml IFN-alpha stimulated IFITM3 mRNA expression at 80 uM measured after 16 hrs by RT-qPCR analysis relative to control. Type of test: cell-based. In outline: as §1
Test [10] shares this target. The test is described as follows: Inhibition of DHODH in human HEK293 cells transfected with ISRE-luciferase reporter gene assessed as increase in 250 IU/ml IFN-alpha stimulated IFITM3 mRNA expression at 80 uM measured after 16 hrs by RT-qPCR analysis relative to control. The format is cell-based. In outline:
as §1

Test [11] shares this target. The test is described as follows: Inhibition of DHODH in human HEK293 cells transfected with ISRE-luciferase reporter gene assessed as increase in 60 IU/ml IFN-alpha stimulated DDX58 mRNA expression at 80 uM measured after 16 hrs by RT-qPCR analysis relative to control. Type of test: cell-based. In outline: as §1
For test [12] the target is unchanged. Description: Inhibition of DHODH in human HEK293 cells assessed as increase in 250 IU/ml IFN-alpha stimulated DDX58 mRNA expression at 80 uM measured after 16 hrs by RT-qPCR analysis relative to control. The format is cell-based. In outline:
as §1
In general terms: In qPCR the cycle at which signal appears reflects the starting amount.

Test [13] has the same target. Description: Inhibition of DHODH in human HEK293 cells transfected with ISRE-luciferase reporter gene assessed as increase in 125 IU/ml IFN-alpha stimulated MX2 mRNA expression at 80 uM measured after 16 hrs by RT-qPCR analysis relative to control. The format is cell-based. An outline of the steps: as §1
The target is the same in test [14]. The test is described as follows: Inhibition of DHODH in human HEK293 cells transfected with ISRE-luciferase reporter gene assessed as increase in 250 IU/ml IFN-alpha stimulated MX2 mRNA expression at 80 uM measured after 16 hrs by RT-qPCR analysis relative to control. Type of test: cell-based. In outline: as §1
The target is the same in test [15]. The test is described as follows: Inhibition of DHODH in human HEK293 cells transfected with ISRE-luciferase reporter gene assessed as increase in 60 IU/ml IFN-alpha stimulated IFIT5 mRNA expression at 80 uM measured after 16 hrs by RT-qPCR analysis relative to control. Type of test: cell-based. In outline:
(§2)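 HEK-293 ISRE-Luc cells (DMEM, 10% FCS, 37°C, 5% CO2) were given increasing IFN-α doses together with DMSO or compound at 80 μM, then harvested at 16 h. RNA was extracted from 2×10^5 cells with DNase treatment. Transcripts were run by qPCR for 35 cycles and normalized to RPL13A and to unstimulated controls by 2^-ΔΔCT. Values are fold change versus DMSO; three independent experiments; two-way ANOVA with Bonferroni.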

For test [16] the target is unchanged. The test is described as follows: Inhibition of DHODH in human HEK293 cells transfected with ISRE-luciferase reporter gene assessed as increase in 60 IU/ml IFN-alpha stimulated PML mRNA expression at 80 uM measured after 16 hrs by RT-qPCR analysis relative to control. The format is cell-based. An outline of the steps:
as §2

Test [17] has the same target. Description: Inhibition of DHODH in human HEK-293 cells transfected with ISRE-luciferase reporter gene assessed as increase in 150 IU/ml IFN-alpha mediated cellular response at 80 uM in presence of AZD6738 ATR inhibitor measured after 24 hrs by luciferase reporter gene assay. The format is cell-based. As to conditions: HEK293. In outline:
(§3)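 ISRE-Luc HEK-293 cells given IFN-α (150 IU/ml) alone or with test compound (80 µM), with or without the MRE11 inhibitor mirin, ATR inhibitor AZD6738, CHK1 inhibitor PF477736 or P300/CBP inhibitor C636. Firefly luciferase read 24 h later, normalized to IFN-α alone. Means ± SD of at least three independent experiments.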

The target is the same in test [18]. Description: Inhibition of DHODH in human HEK-293 cells transfected with ISRE-luciferase reporter gene assessed as increase in 150 IU/ml IFN-alpha mediated cellular response at 80 uM in presence of PF477736 CHK1 inhibitor measured after 24 hrs by luciferase reporter gene assay. The format is cell-based. As to conditions: HEK293. An outline of the steps:
as §3

For test [19] the target is unchanged. The test is described as follows: Inhibition of DHODH in human HEK-293 cells transfected with ISRE-luciferase reporter gene assessed as increase in IFN-alpha mediated cellular response after 24 hrs by luciferase reporter gene assay. As to conditions: read-out: EC50.

Structures are written as SMILES. Calls of active or inactive are those of the source. The calls are words filed in the database; no cut-off is given here.

T1 sequence (Q02127 whole entry): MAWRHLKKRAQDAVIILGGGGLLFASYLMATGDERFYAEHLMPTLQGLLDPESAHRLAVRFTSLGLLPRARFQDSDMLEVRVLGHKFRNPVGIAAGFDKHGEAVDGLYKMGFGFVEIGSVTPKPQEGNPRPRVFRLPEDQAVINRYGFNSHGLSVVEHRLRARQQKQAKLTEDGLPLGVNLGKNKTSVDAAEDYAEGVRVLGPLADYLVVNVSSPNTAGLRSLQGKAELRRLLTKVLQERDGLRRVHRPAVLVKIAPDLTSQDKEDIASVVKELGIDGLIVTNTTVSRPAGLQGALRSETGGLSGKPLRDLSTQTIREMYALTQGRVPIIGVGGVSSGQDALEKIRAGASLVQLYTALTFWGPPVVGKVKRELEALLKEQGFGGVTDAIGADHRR

Turning to `O=C1OC2(CCCCC2)c2ccn(C3CC3)c(=O)c21`, in [1], the result was Active. For the same molecule, the fold change (FC) in test [2] worked out at 69; in test [3], 21; in [4] it was 115; in [5], 165; in test [6], 44; in test [7], 83. Besides, the fold change (FC) amounted to 117 in [8]; 14 in [9]; 15 in test [10]; 23 in [11]; 38 in test [12]; 20 in [13]. The fold change (FC) in test [14] was 28; in [15], 3; in test [16] it was 4. For the same molecule, the result in test [17] and in [18] was inactive. Also, the EC50 – broadly, the concentration giving half of the maximal effect – in test [19] turned out to be 44 µM.
